Consider 13 compounds from ChEMBL document CHEMBL1122650, “Synthesis and central nervous system properties of 2-[(alkoxycarbonyl)amino]-4(5)-phenyl-2-imidazolines” (J Med Chem, 1984).

Data set [1] in a line: HPLC capacity factor (k'). In kind it is ADME.
The species entered for data set [2] is Mus musculus. Briefly: Compound was evaluated for maximal electroshock antagonism (MES) against mice; Inactive. In kind it is functional, organism-based. The essentials:
(§1)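 Male HLa (ICR) BR mice, groups of eight to ten, dosed ip (aqueous solution) 15 min before transcorneal electroshock (50 mA, 0.2 s). End point: abolition of tonic hind-limb extension; quantal ED50 by Litchfield-Wilcoxon.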

Data set [3] deals with Mus musculus. Briefly: Compound was evaluated in vivo for reserpine hypothermia after oral administration in mouse. Minimum active dose was reported; Inactive. Type of data set: functional, organism-based. The essentials:
(§2)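 Male HLa (ICR) BR mice, 18-24 g, in groups of eight; reserpine 5 mg/kg ip given 2 h before oral test compound as aqueous solution. Rectal temperature taken hourly; 1-4-h hypothermia assessed by analysis of variance.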

Data set [4] in a line: Lethal dose in mouse, in groups of ten. Type of data set: toxicity, organism-based. The settings on record: in vivo.
The species named for data set [5] is Mus musculus. Kind of data set: Evaluated for antagonism of reserpine induced hypothermia;I= Inactive. In kind it is functional, organism-based. The essentials:
as §2

The species entered for data set [6] is Mus musculus. Briefly: Mouse behavior activity was determined; Dwk=Depressant Weak. Type of data set: functional, organism-based. The essentials:
(§3)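 Male Simonsen (ICR) fBR mice, 18-24 g, groups of three, given 3, 10, 30, 100, 300 or 1000 mg/kg ip as aqueous solution and observed for behavioral profile; deaths followed up to 7 days.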

For data set [7], the species on record is Mus musculus. Briefly: Mouse behavior activity was determined; Inactive. Type of data set: functional, organism-based. The method, boiled down: as §3
The species named for data set [8] is Mus musculus. Kind of data set: Righting ability was determined in mice before rapid rolling (unaroused). Type of data set: functional. The essentials: (§4)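 Male Simonsen (ICR) fBR mice, 18-24 g, groups of ten, dosed with aqueous compound. Righting ability checked before (unaroused) and after (aroused) rapid rolling in the hand; ED50 by Litchfield-Wilcoxon method.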

For data set [9], the species on record is Mus musculus. Briefly: Mouse behavior activity was determined;D= Depressant. In kind it is functional, organism-based. The method, boiled down: as §3
The species named for data set [10] is Mus musculus. Kind of data set: Righting ability was determined in mice after rapid rolling (aroused). In kind it is functional. The essentials: as §4
The species named for data set [11] is Mus musculus. Kind of data set: Mouse behavior activity was determined; D=Depressant. Type of data set: functional, organism-based. The essentials: as §3
Data set [12] is filed under the species Mus musculus. Kind of data set: Compound was evaluated for maximal electroshock antagonism (MES) against mice. In kind it is functional. The method, boiled down: as §1
The species entered for data set [13] is Mus musculus. Kind of data set: Mouse behavior activity was determined; Dwk= Depressant Weak. Type of data set: functional, organism-based. The essentials:
as §3

The species named for data set [14] is Rattus norvegicus. Kind of data set: Inhibition of the NE [3H]Norepinephrine uptake by rat brain slices In vitro. Type of data set: functional.
The species entered for data set [15] is Rattus norvegicus. Briefly: Inhibition of the 5-HT [14C]5-HT uptake by rat brain slices In vitro. Type of data set: functional. The method, boiled down: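 Rat cerebral cortex slices, 5 mg tissue per mL Krebs-Henseleit buffer, incubated at 37 °C with [3H]NE or [14C]5-HT; blanks at 4 °C, undosed controls. Stopped after 20 min by filtration; slice radioactivity counted; IC50 from linear regression of uptake inhibition.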

Data set [16] is filed under the species Mus musculus. Briefly: Evaluated for antagonism of reserpine induced hypothermia. In kind it is functional. The method, boiled down:
as §2

Data set [17] relates to Mus musculus. Kind of data set: Reserpine hypothermia antagonism in mouse administered perorally with 5 mg/kg of reserpine 2 hour prior to test compound administration. Type of data set: functional. The conditions noted are these: route oral.
The species named for data set [18] is Mus musculus. Briefly: Inhibition of radioactive NE [3H]norepinephrine uptake into mouse heart. Type of data set: functional. The method, boiled down: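 Mice dosed ip (aqueous solution) before iv [3H]NE; hearts removed 3 h after label, washed, weighed, dissolved in Protosol and counted as dpm per mg tissue. Dose-response from linear regression.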
The nature of data set [19]: Compound was evaluated for lethal dose in mouse in groups of ten (values in parentheses indicates 95% confidence limits). Type of data set: toxicity, organism-based. The settings on record: in vivo.
Data set [20] is filed under the species Mus musculus. Kind of data set: Mouse behavior activity was determined; D = Depressant. In kind it is functional, organism-based. The method, boiled down: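 Male Simonsen (ICR) fBR mice (18-24 g) given 3, 10, 30, 100, 300 or 1000 mg/kg ip as aqueous solution and observed for behaviour in groups of three.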
The species named for data set [21] is Mus musculus. Kind of data set: Righting ability was determined in mice […] rapid rolling (aroused). In kind it is functional. The essentials: as §4
In data set [22] the test system is Mus musculus. Briefly: Compound was evaluated in vivo for reserpine hypothermia after oral administration in mouse. Minimum active dose was reported, with the percent reversal at 10 mg/kg in parenthesis. In kind it is functional. The method, boiled down: (§5)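 Male HLa (ICR) BR mice (18-24 g), groups of eight, dosed ip with 5 mg/kg reserpine 2 h before oral test compound given as aqueous solution. Rectal temperature measured hourly; 1-4-h thermia assessed by analysis of variance.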

The species named for data set [23] is Mus musculus. Briefly: Compound was evaluated for maximal electroshock antagonism (MES) against mice (values in parentheses indicates 95% confidence limits). In kind it is functional. The essentials: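 Male HLa (ICR) BR mice, groups of eight to ten, given compound ip as aqueous solution 15 min before transcorneal electroshock (50 mA, 0.2 s). End point was abolition of tonic hind-limb extension; quantal ED50 derived by Litchfield-Wilcoxon.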

Data set [24] is filed under the species Mus musculus. Kind of data set: Compound was evaluated for antagonism of reserpine induced hypothermia;I= Inactive. Type of data set: functional, organism-based. The essentials: as §5

Active and inactive are the calls of the source. No cut-off for these calls is given here. Bounds are passed on as bounds.

Take `COC(=O)NC1=NC(c2ccc([S+](C)[O-])cc2)CN1C` (stereo not given): the “Log k'” value in data set [1] is -1.03. For the same compound, the ED50 entry in the data set listed under Mus musculus [2] and with Mus musculus [3] was “inactive” throughout. This compound also came in with an LD50 in data set [4] above 1000 mg/kg. The HYPO entry in the data set listed under Mus musculus [5] was “inactive”. The Mouse behavior activity result in the data set filed under Mus musculus [6] was “Depressant Weak”.

In the case of `COC(=O)NC1=NC(c2ccc(O)cc2)CN1` (stereo not given), in the data set listed under Mus musculus [2], the ED50 result is “inactive”. For the same compound, the Mouse behavior activity entry in the data set filed under Mus musculus [7] was “inactive”. This compound came in with an LD50 in [4] of 700 mg/kg.

On to `CCOc1ccccc1C1CN=C(NC(=O)OC)N1` (stereo not given), for which the “Log k'” value in data set [1] was 0.55. Besides, the values for the Loss of righting reflex in the data set listed under Mus musculus [8] and in the data set filed under Mus musculus [10] were 155 mg/kg and 125 mg/kg, respectively. In addition, the ED50 entry in the data set filed under Mus musculus [2] is “inactive”. The Mouse behavior activity entry in the data set filed under Mus musculus [9] is listed as “Depressant”. For the same compound, in [4], the LD50 was found to be 700 mg/kg. Besides, the HYPO result in the data set filed under Mus musculus [5] is “inactive”.

For the compound `COC(=O)NC1=NC(c2ccccc2Cl)CN1` (stereo not given), the “Log k'” value in data set [1] worked out at 0.29. In the data set filed under Mus musculus [8], the Loss of righting reflex amounted to 200 mg/kg. Further, the Mouse behavior activity entry in the data set listed under Mus musculus [11] is “Depressant”. This compound also registered an ED50 in the data set filed under Mus musculus [12] of 50 mg/kg. For the same compound, in data set [4], the LD50 came to 500 mg/kg.

With `COC(=O)NC1=NC(c2ccccc2[S+](C)[O-])CN1C` (stereo not given), the “Log k'” value in [1] was -0.87. In addition, the ED50 result in the data set with Mus musculus [3] is “inactive”.

Take `COC(=O)NC1=NC(c2cccc(Br)c2)CN1` (stereo not given): the “Log k'” value in data set [1] is given as 0.5. Moreover, the Mouse behavior activity result in the data set listed under Mus musculus [13] is “Depressant - weak”. In the data set filed under Mus musculus [12], this compound yielded an ED50 of around 68 mg/kg. For the same compound, in [4], the LD50 stood at 300 mg/kg.

Turning to `COC(=O)NC1=NC(c2ccc(Cl)cc2)CN1C` (stereo not given), in data set [1], the “Log k'” value was found to be 0.54. For the same compound, the Mouse behavior activity entry in the data set listed under Mus musculus [9] is “Depressant”. This compound registered an ED50 in the data set listed under Mus musculus [12] of 66 mg/kg. Further, the ED50 result in the data set with Mus musculus [3] was “inactive”. In addition, the LD50 in data set [4] was determined as 200 mg/kg.

For `COC(=O)NC1=NC(c2c(Cl)cccc2Cl)CN1` (stereo not given), in [1], the “Log k'” value is 0.3. The ED50 entry in the data set filed under Mus musculus [2] was “inactive”. Moreover, the IC50 in the data set listed under Rattus norvegicus [14] and in the data set listed under Rattus norvegicus [15] was above 100 µM each time. Further, the HYPO in the data set listed under Mus musculus [16] was below 0.5 mg/kg. Also, the LD50 in data set [4] stood at 300 mg/kg. The Reserpine hypothermia in the data set with Mus musculus [17] was determined as 0.15 mg/kg. Moreover, in the data set listed under Mus musculus [18], the ED50 is 14.2 mg/kg. Besides, in the data set listed under Mus musculus [6], the Mouse behavior activity result is reported as “Depressant”.

Take `CCC1(c2ccccc2)C(=O)NC(=O)NC1=O` [PHENOBARBITAL]: the LD50 in [19] is 222 mg/kg. Moreover, the Loss of righting reflex came to 60 mg/kg in the data set filed under Mus musculus [8] and 107 mg/kg in the data set filed under Mus musculus [21]. Besides, the Mouse behavior activity result in the data set listed under Mus musculus [20] is “Depressant”. Further, the 50% effective dose (ED50) in the data set with Mus musculus [22] amounted to 22 mg/kg; in the data set listed under Mus musculus [23] it was 15 mg/kg.

`COC(=O)NC1=NC(c2cccc(OC)c2)CN1` (stereo not given): the “Log k'” value in data set [1] was -0.07. The values for the Loss of righting reflex in the data set listed under Mus musculus [8] and in the data set filed under Mus musculus [10] were 182 mg/kg and 197 mg/kg, respectively. Moreover, in the data set listed under Mus musculus [2], the ED50 entry is “inactive”. The Mouse behavior activity result in the data set filed under Mus musculus [9] was “Depressant”. The compound further registered an LD50 in data set [4] of 700 mg/kg. Further, the HYPO result in the data set listed under Mus musculus [5] was “inactive”.

Take `COC(=O)NC1=NC(c2cc(Br)ccc2Br)CN1C` (stereo not given): in data set [1], the “Log k'” value was found to be 0.98. For the same compound, the Mouse behavior activity result in the data set filed under Mus musculus [13] is listed as “Depressant - weak”. Besides, in the data set filed under Mus musculus [12], the median effective dose (ED50) stood at 45 mg/kg. The HYPO in the data set listed under Mus musculus [16] was below 0.5 mg/kg. Further, in [4], the LD50 was 500 mg/kg.

In the case of `COC(=O)NC1=NCC(c2cccc(Cl)c2)N1C` (stereo not given), the “Log k'” value in data set [1] is listed as 0.86. Further, the Mouse behavior activity entry in the data set filed under Mus musculus [13] was “Depressant - weak”. In the data set filed under Mus musculus [12], this compound had an ED50 of 31 mg/kg. The same compound returned an HYPO in the data set listed under Mus musculus [16] below 0.5 mg/kg. For the same compound, the LD50 in data set [4] amounted to 200 mg/kg.

As for `CNC1=Nc2ccc(Cl)cc2C(c2ccccc2)=[N+]([O-])C1` [CHLORDIAZEPOXIDE], the LD50 in data set [19] was 254 mg/kg. Besides, the Loss of righting reflex in the data set listed under Mus musculus [8] came out at 53 mg/kg; in the data set listed under Mus musculus [21], 140 mg/kg. For the same compound, in the data set filed under Mus musculus [20], the Mouse behavior activity result is “Depressant”. In addition, in the data set with Mus musculus [22], the ED50 came to 5 mg/kg. Besides, in the data set listed under Mus musculus [24], the HYPO entry was “inactive”.
